# Only some compounds are listed: those with a hit (about 2.3% of all), similar ones and a draw of the others.
# SUMO1-SIM PPI: SUMO1-SIM interaction modulation. inhibition, % at 20 µM. SUMO1 binding to a labelled peptide, TR-FRET, 1 h. 0.33% of 360,000 active; in the data active means inhibition above about 37%
# Target sequence (P63165 whole entry, looked up): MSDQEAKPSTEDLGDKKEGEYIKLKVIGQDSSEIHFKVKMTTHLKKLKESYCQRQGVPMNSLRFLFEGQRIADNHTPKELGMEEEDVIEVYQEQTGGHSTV
# DNMT1 block: blocks human DNA methyltransferase DNMT1. P26358. DNMT1 molecular beacon, Hinp1I cleavage, fluorescence. inhibition (reported as % activation of signal), % at 10 µM. 0.83% of 360,000 active. AID 588458; in the data active means inhibition above about 50%
# Scp1 inh: Scp-1 (human) phosphatase inhibition; Recombinant Scp1, phosphopeptide, malachite green phosphate absorbance; inhibition, % at 20 µM; 0.88% of 340,000 active; Q9GZU7; AID 493091;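 active means inhibition above about 50% at 20 µM, limit read from the data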;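 further: plate controls were DMSO wells with enzyme for no effect and wells lacking enzyme for full effect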
# Target sequence (Q9GZU7 76-261 limits assumed): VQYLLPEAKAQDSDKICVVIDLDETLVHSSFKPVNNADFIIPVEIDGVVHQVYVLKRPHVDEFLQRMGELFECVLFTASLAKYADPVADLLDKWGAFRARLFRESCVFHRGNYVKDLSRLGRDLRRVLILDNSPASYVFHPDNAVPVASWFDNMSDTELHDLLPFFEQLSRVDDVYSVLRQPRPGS
#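 Material – SCP-1 phosphatase catalytic domain, residues 76-261 · Buffer or medium – Acidic Tris acetate buffer with magnesium and detergent · Also added – Phospho 17-mer peptide substrate · Compound – single 20 µM dose, 1% DMSO · Times – 45 min room-temperature reaction, 5 min colour, 30 min stabiliser · Technique – Phosphate-binding colour reagent, absorbance read at 630 nm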
# STEP block: blocks human striatal-enriched tyrosine phosphatase; inhibition, % at 20 µM; AID 588621; P54829; 0.25% of 360,000 active; recombinant STEP, OMFP fluorogenic substrate, fluorescence;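 active means inhibition at 20 µM, scaled per plate between control wells, above about 37%, limit read from the data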;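 further: 0% = DMSO with enzyme and substrate and 100% = substrate only without enzyme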
#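 Measure: Control-normalized % inhibition with plate pattern correction | Test system: STEP phosphatase, cell-free reaction | Medium: pH 6.0 Bis-Tris with DTT and Tween 20 | Technique: Fluorescence, 480/540 nm | Times: Reaction 20 min, ambient temperature | Doses: Single compound dose of 20 µM, 1% DMSO final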
# NadD inh: inhibitors of Staphylococcus aureus NadD; purified NadD enzyme, colorimetric absorbance read-out; inhibition, % at 20 µM; 0.78% of 360,000 active; AID 602399; in the data active means inhibition above about 26%
# LMPTP block: blocks human LMPTP phosphatase; P24666; recombinant LMPTP-A, OMFP fluorogenic substrate, fluorescence intensity; inhibition, % at 20 µM; 0.22% of 360,000 active;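 active means compounds that cut the enzyme signal by at least half of the control window in the single-dose screen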;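 further: plate controls were DMSO wells with enzyme plus substrate for no effect and substrate without enzyme for full effect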
# Target sequence (P24666 whole entry, looked up): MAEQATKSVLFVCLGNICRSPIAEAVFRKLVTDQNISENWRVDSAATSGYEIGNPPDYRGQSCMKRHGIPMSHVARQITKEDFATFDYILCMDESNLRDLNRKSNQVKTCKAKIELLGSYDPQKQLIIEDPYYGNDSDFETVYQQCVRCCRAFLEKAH
#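 Test system: LMPTP-A, protein tyrosine phosphatase of low molecular weight; Input: 0.625 nM enzyme; Incubation: 50 min dark incubation at room temperature; Signal: endpoint fluorescence intensity from OMFP dephosphorylation; Read-out basis: % inhibition versus control wells.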
# Starred values were filed as active, the others as inactive; / = not tested or not shown.
SMILES,SUMO1-SIM PPI,DNMT1 block,Scp1 inh,STEP block,NadD inh,LMPTP block
COc1ccc2[nH]c(=O)c(CN(C3CCCCC3)C(c3nnnn3Cc3ccco3)C(C)C)cc2c1 (centres undefined),22,39,11,-4,59*,2
O=S(=O)(c1ccc(F)c(Cl)c1)N1CCN(C/C=C/c2ccccc2)CC1,41*,1,-2,3,-4,2
COc1ccc(C2=CC3=C(Br)C(=O)C(C)(OC(=O)C4CCCC4)C(=O)C3=CO2)cc1 (centres undefined),56*,9,4,1,8,0
Cn1c(N)c(C(=O)COC(=O)CSc2ccc3ccccc3c2)c(=O)n(C)c1=O,-1,0,-9,1,-10,0
CCN(C(=O)CSc1nnc(Nc2ccc(OC)cc2)s1)C1CCS(=O)(=O)C1 (centres undefined),49*,11,10,-3,-2,1
Cc1ccc(C)c(S(=O)(=O)N(C)C2(C)CCS(=O)(=O)C2)c1 (centres undefined),0,0,-11,1,-3,0
Oc1cc(O)c(CN2CCOCC2)cc1CN1CCOCC1,5,2,0,-4,-1,-1
COCCn1c(C)cc(C(=O)COC(=O)c2cccc(O)c2)c1C,4,-4,-9,1,-8,-1
Cc1cccc(N2C(=O)c3cccc4c(N)ccc(c34)C2=O)c1,-107,75*,0,-115,0,-8
Cn1c(N)c(C(=O)COC(=O)c2cc3ccccc3cc2O)c(=O)n(C)c1=O,51*,-19,-19,4,-7,2
COc1ccc(-n2c(C)cc(-c3csc(NC(=O)c4ccc(S(=O)(=O)N(C)C)cc4)n3)c2C)cc1,0,-25,-5,4,34*,1
CCCCCC(=O)Nc1nc(C)c(-c2csc(Nc3cc(Cl)ccc3C)n2)s1,81*,-18,6,0,22,1
COc1ccc(/C=N/N2C(C)CCCC2C)cc1OC (centres undefined),0,0,-12,-2,-1,-2
Cc1ccc(C)c2c(N)c3c(nc12)CCCCC3 (tested in a mixture with another compound),-2,1,6,-3,-6,2
c1ccc(-c2cc(NCCN3CCCCC3)c3ccccc3n2)cc1,-10,44,1,-4,-27,90*
CCCCNc1c2c3c(cccc3n(C)c1=O)C(=O)c1ccccc1-2,-57,192*,-8,-210,-1,-6
CCOc1ccc(N=C2NC(=O)S/C2=C\c2ccc(N(C)C)cc2)cc1,-46,30,0,-51,37*,2
Cc1ccccc1N(CC(=O)NCCSc1ccccn1)S(=O)(=O)c1ccccc1,2,0,1,-4,-6,-1
O=c1ccc2ccccc2c2ccccc12,0,0,/,1,-5,0
COc1ccc(/C=N\NC(=O)c2ccccc2F)cc1COc1ccc(F)cc1F,0,-5,-9,3,-5,8
CCOC(=O)CN1C(=O)S/C(=C/c2ccc(N3CCCCC3)o2)C1=O,-41,6,11,-10,16,-1
Cc1ccc2oc(-c3ccco3)cc(=O)c2c1,-20,1,-5,-1,-4,-1
O=c1[nH]c2ccccc2c2nc(-c3cccc(S(=O)(=O)N4CCCC4)c3)nn12,42*,-2,8,9,4,7
NS(=O)(=O)c1ccc(CNC(=O)COc2ccc3c4c(c(=O)oc3c2)CCCC4)cc1,63*,-1,-1,3,0,0
CC1(C(=O)NS(=O)(=O)Cc2ccccc2C(F)(F)F)CCN1C(=O)Cc1cccs1 (centres undefined),-3,6,/,2,6,-1
SMILES,SUMO1-SIM PPI,DNMT1 block,Scp1 inh,STEP block,NadD inh,LMPTP block
CC(C)CNC(=O)C1Nc2ccccc2C2C=CCC12 (centres undefined),-2,-18,0,-1,12,0
CCOC(=O)C1=CCC(c2ccc(C)cc2)N(S(=O)(=O)c2ccc(C)cc2)C1 (centres undefined),8,-5,/,4,-1,2
O=C(c1ccco1)N1CCN(Cc2cc(=O)c(OCc3ccccc3Cl)co2)CC1,4,1,-5,0,3,-1
COc1ccc(/C=C/C(=O)OCC(=O)NC2CCCCCCC2)cc1,-5,-2,-7,2,0,2
C=C(C)C(=O)Nc1ccc2c(c1)OCCOCCOCCO2,57*,90*,97*,64*,5,1
COc1cc2nc(N3CCN(c4cc(C)ccc4C)CC3)nc(N)c2cc1OC,-14,-2,-2,5,3,6
Cc1ccc(C(=O)N/N=C/c2cc(C)n(-c3ccc(Br)cc3)c2C)cc1[N+](=O)[O-],-8,-5,7,2,35*,2
COc1ccc(C(=O)N2CCCC(Nc3ccc(F)cc3)C2)c(OC)c1 (centres undefined),-2,0,-2,3,-1,1
CCOC(=O)c1sc(SCc2ccccc2)c2c1CC(C)(C)CC2=O,7,-1,-5,0,-5,3
OCC[C@H]1C[C@@H](O)[C@H](O)[C@@]2(CCCO2)O1,5,12,3,0,-1,-2
O=C(c1ccc(Br)cc1)N1CCN(Cc2ccccc2)CC1,1,-1,-2,2,-5,-2
COC(=O)c1ccc2c(c1)C(C)(C)C(/C=C/c1ccc(OC)c(OC)c1OC)=[N+]2C,0,-1,96*,-6,19,-2
O=C1NN(c2ccccc2)C(=O)/C1=C\c1ccc(-c2cc([N+](=O)[O-])ccc2O)o1,-1,23,87*,46*,21,84*
COc1ccc(N2CCN(S(=O)(=O)c3cn(C)cn3)CC2)cc1,0,0,-8,-4,1,0
CCSC1=N/C(=C\c2ccc3c(c2)OCO3)C(=O)S1,-10,3,-4,0,0,2
Cc1ccccc1NC(=O)CC1C(=O)Nc2ccccc2N1CC(=O)N(C)C1CCS(=O)(=O)C1 (centres undefined),-5,-3,-13,0,-3,-2
O=C(Nc1cccc(-c2csc(Nc3ccc(Cl)cc3)n2)c1)c1cc([N+](=O)[O-])cc(C(F)(F)F)c1,4,-15,5,1,42*,7
C/C(=N\NS(=O)(=O)c1ccc(Cl)c([N+](=O)[O-])c1)c1ccc(C)o1,-3,23,-2,1,10,55*
CCn1cc(Cl)c(C(=O)N2N=C(c3ccc4ccccc4c3)CC2c2ccccc2O)n1 (centres undefined),18,-2,-7,1,35*,2
O=C(O)C1Nc2c(Cl)cc(Cl)cc2C2C=CCC12 (centres undefined),103*,88*,72*,41*,28,87*

# Source: PubChem BioAssay (Sanford-Burnham Center for Chemical Genomics)
